According to ChEMBL document CHEMBL1143208, “Structure and property based design of factor Xa inhibitors: biaryl pyrrolidin-2-ones incorporating basic heterocyclic motifs” (Bioorg Med Chem Lett, 2008):

Columns and labels:
[1] = Distribution coefficient, log D of the compound; type: physicochemical; details: chromatographic hydrophobicity index (CHI) at pH 7.4
Method in brief: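 Measured hydrophobicity expressed as a chromatographic hydrophobicity index (CHI) logD at pH 7.4.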

[2] = Half life in Sprague-Dawley rat; type: ADME, organism-based; details: in vivo
Method in brief: (§1)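 Male Sprague–Dawley rats dosed intravenously and orally, with pharmacokinetic parameters derived from both routes.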

[3] = Plasma clearance in Sprague-Dawley rat; type: ADME, organism-based; method in brief: as §1
[4] = Volume of distribution at steady state in Sprague-Dawley rat; type: ADME, organism-based; details: in vivo, read-out: Vdss; method in brief: as §1
[5] = Oral bioavailability in Sprague-Dawley rat; type: ADME, organism-based; details: in vivo; method in brief: as §1
[6] = Dissociation constant, pKa of the compound; type: physicochemical

C/C(=C\S(=O)(=O)NC1CCN(c2ccc(-n3ccnc3CN(C)C)cc2F)C1=O)c1ccc(Cl)s1 (configuration not stated)
logD [1]: 2.44 | half-life [2]: 48 min | clearance [3]: 18 mL/min/kg | Vd [4]: 0.7 L/kg | bioavailability [5]: 16%

O=C1C(NS(=O)(=O)/C=C/c2ccc(Cl)s2)CCN1c1ccc(-n2ccnc2CN2CCOCC2)cc1F (configuration not stated)
logD [1]: 2.28 | pKa [6]: 5.75

O=C1C(NS(=O)(=O)/C=C/c2ccc(Cl)s2)CCN1c1ccc(-n2ccnc2CN2CCCC2)cc1F (configuration not stated)
logD [1]: 2.21 | pKa [6]: 7.95

CN(C)Cc1nccn1-c1ccc(N2CCC(NS(=O)(=O)c3ncc(-c4ccc(Cl)s4)s3)C2=O)c(F)c1 (configuration not stated)
logD [1]: 2.75

O=C1C(NS(=O)(=O)/C=C/c2ccc(Cl)s2)CCN1c1ccc(-n2ccnc2CN2CCC(F)C2)cc1F (configuration not stated)
logD [1]: 2.58

CNCc1nccn1-c1ccc(N2CCC(NS(=O)(=O)/C=C/c3ccc(Cl)s3)C2=O)c(F)c1 (configuration not stated)
logD [1]: 1.7

CN(C)Cc1ccn(-c2ccc(N3CCC(NS(=O)(=O)c4cc5ccc(Cl)cc5s4)C3=O)c(F)c2)n1 (configuration not stated)
logD [1]: 2.4

CN(C)Cc1nccn1-c1ccc(N2CCC(NS(=O)(=O)c3ccc4[nH]cc(Cl)c4c3)C2=O)c(F)c1 (configuration not stated)
logD [1]: 1.76

CN(C)Cc1nocc1-c1ccc(N2CCC(NS(=O)(=O)/C=C/c3ccc(Cl)s3)C2=O)c(F)c1 (configuration not stated)
logD [1]: 3.29

C/C(=C\S(=O)(=O)NC1CCN(c2ccc(-n3cnc(CN(C)C)c3)cc2F)C1=O)c1ccc(Cl)s1 (configuration not stated)
logD [1]: 1.64

CN(C)Cc1nccn1-c1ccc(N2CCC(NS(=O)(=O)c3ccc4cc(Cl)ccc4c3)C2=O)c(F)c1 (configuration not stated)
logD [1]: 2.55

CN(C)Cc1nccn1-c1ccc(N2CCC(NS(=O)(=O)/C=C/c3ccc(Cl)s3)C2=O)c(F)c1 (configuration not stated)
logD [1]: 2.54 | half-life [2]: 60 min | clearance [3]: 13 mL/min/kg | Vd [4]: 0.6 L/kg | bioavailability [5]: 52% | pKa [6]: 7.26

CN(C)Cc1nccn1-c1ccc(N2CCC(NS(=O)(=O)c3ccc4c(Cl)c[nH]c4c3)C2=O)c(F)c1 (configuration not stated)
logD [1]: 1.98

CN(C)Cc1cn(-c2ccc(N3CCC(NS(=O)(=O)c4cc5ccc(Cl)cc5s4)C3=O)c(F)c2)cn1 (configuration not stated)
logD [1]: 1.82

CCN(C)Cc1nccn1-c1ccc(N2CCC(NS(=O)(=O)/C=C/c3ccc(Cl)s3)C2=O)c(F)c1 (configuration not stated)
logD [1]: 2.48

CN(C)Cc1nccn1-c1ccc(N2CCC(NS(=O)(=O)c3cc4cc(Cl)ccc4s3)C2=O)c(F)c1 (configuration not stated)
logD [1]: 2.59

C/C(=C\S(=O)(=O)NC1CCN(c2ccc(-n3cncc3CN(C)C)cc2F)C1=O)c1ccc(Cl)s1 (configuration not stated)
logD [1]: 2.31

CN(C)Cc1nccn1-c1ccc(N2CCC(NS(=O)(=O)c3cc4ccc(Cl)cc4s3)C2=O)c(F)c1 (configuration not stated)
logD [1]: 2.58

CN(C)Cc1nccn1-c1ccc(N2CCC(NS(=O)(=O)CCc3ccc(Cl)s3)C2=O)c(F)c1 (configuration not stated)
logD [1]: 2.32 | half-life [2]: 48 min | clearance [3]: 39 mL/min/kg | Vd [4]: 1.1 L/kg | bioavailability [5]: 10%

CN(C)Cc1ccnn1-c1ccc(N2CCC(NS(=O)(=O)c3cc4ccc(Cl)cc4s3)C2=O)c(F)c1 (configuration not stated)
logD [1]: 3.35

C/C(=C\S(=O)(=O)NC1CCN(c2ccc(-n3ccc(CN(C)C)n3)cc2F)C1=O)c1ccc(Cl)s1 (configuration not stated)
logD [1]: 2.2

CC(C)N(C)Cc1nccn1-c1ccc(N2CCC(NS(=O)(=O)/C=C/c3ccc(Cl)s3)C2=O)c(F)c1 (configuration not stated)
logD [1]: 2.7
